These results are taken from ChEMBL document CHEMBL4325904 (Eur J Med Chem, 2019).

pIC50: −log10 of the molar value. Activity calls are given as the source filed them. No cut-off for these calls is given here.

Data set [1] has as its target T1, Protein deacetylase HDAC6 (Homo sapiens, UniProt Q9UBN7).
T1 sequence (Q9UBN7 whole entry): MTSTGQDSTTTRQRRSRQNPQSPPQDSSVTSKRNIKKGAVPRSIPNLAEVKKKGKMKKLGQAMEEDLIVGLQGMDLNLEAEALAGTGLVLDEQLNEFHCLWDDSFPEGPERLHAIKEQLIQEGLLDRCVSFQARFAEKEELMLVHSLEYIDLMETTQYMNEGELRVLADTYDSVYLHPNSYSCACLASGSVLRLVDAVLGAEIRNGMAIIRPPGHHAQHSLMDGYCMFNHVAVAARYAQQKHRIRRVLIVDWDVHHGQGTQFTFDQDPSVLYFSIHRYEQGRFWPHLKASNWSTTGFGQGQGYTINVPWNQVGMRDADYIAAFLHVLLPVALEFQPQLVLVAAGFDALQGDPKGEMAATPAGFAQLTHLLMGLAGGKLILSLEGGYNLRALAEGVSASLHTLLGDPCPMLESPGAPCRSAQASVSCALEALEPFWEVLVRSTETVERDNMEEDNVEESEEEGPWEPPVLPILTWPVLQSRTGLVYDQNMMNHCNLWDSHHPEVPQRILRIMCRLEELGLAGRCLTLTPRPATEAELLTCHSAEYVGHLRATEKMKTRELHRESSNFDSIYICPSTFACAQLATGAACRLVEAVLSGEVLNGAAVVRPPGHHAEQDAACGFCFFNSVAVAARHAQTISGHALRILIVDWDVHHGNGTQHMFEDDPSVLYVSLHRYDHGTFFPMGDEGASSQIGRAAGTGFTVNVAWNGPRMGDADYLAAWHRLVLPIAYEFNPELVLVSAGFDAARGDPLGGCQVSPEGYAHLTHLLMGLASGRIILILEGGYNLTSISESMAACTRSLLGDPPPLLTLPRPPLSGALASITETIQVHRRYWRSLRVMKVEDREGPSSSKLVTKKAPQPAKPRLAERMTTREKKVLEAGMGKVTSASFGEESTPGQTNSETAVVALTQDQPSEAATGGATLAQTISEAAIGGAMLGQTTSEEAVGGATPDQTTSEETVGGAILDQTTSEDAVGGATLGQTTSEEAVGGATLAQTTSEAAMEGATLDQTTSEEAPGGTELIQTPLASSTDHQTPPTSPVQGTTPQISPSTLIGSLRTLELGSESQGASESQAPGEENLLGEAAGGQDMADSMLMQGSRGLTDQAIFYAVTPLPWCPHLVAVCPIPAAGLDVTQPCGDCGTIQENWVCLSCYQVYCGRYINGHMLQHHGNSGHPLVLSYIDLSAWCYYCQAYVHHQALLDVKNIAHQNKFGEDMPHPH
The experiment in a line: Inhibition of recombinant N-terminal GST-tagged human HDAC6 (1 to 1215 residues) expressed in Baculovirus infected insect cells using RHKK-Ac as substrate by fluorimetric assay.

For another data set, the target named is T2, Histone deacetylase 11 (Homo sapiens, UniProt Q96DB2).
T2 sequence (Q96DB2 whole entry): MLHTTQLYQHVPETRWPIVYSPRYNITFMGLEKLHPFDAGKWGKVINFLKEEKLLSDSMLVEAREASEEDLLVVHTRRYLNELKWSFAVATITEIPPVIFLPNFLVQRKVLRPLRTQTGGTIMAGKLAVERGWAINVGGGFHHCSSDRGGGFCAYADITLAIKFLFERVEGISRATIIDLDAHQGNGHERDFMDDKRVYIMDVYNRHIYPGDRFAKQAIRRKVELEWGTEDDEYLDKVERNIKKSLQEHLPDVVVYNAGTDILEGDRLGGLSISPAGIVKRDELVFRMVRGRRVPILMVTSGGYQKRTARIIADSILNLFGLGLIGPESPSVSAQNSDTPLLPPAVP
The experiment in a line: Inhibition of recombinant C-terminal His-tagged human HDAC11 (1 to 347 residues) expressed in Baculovirus infected insect cells using RHKK-Ac as substrate by fluorimetric assay.

For data set [2], the species on record is Homo sapiens. The experiment in a line: Selectivity ratio of IC50 for recombinant full length C-terminal GST-tagged human HDAC2 (1 to 488 residues) to IC50 for recombinant N-terminal GST-tagged human HDAC6 (1 to 1215 residues).
For data set [3], the species on record is Homo sapiens. The experiment in a line: Selectivity ratio of IC50 for human recombinant full length C-terminal His-tagged HDAC3 (1 to 428 residues)/N-terminal GST-tagged NCOR2 (395 to 489 residues) to IC50 for recombinant N-terminal GST-tagged human HDAC6 (1 to 1215 residues).
For data set [4], the species on record is Homo sapiens. The experiment in a line: Selectivity ratio of IC50 for recombinant N-terminal GST-tagged /C-terminal His-tagged human HDAC4 (627 to 1084 residues) to IC50 for recombinant N-terminal GST-tagged human HDAC6 (1 to 1215 residues).
Data set [5] is filed under the species Homo sapiens. The experiment in a line: Selectivity ratio of IC50 for recombinant C-terminal His-tagged human HDAC5 (656 to 1122 residues) to IC50 for recombinant N-terminal GST-tagged human HDAC6 (1 to 1215 residues).
The species named for data set [6] is Homo sapiens. The experiment in a line: Selectivity ratio of IC50 for recombinant N-terminal GST-tagged human HDAC7 (518 to 991 residues) to IC50 for recombinant N-terminal GST-tagged human HDAC6 (1 to 1215 residues).
The species entered for data set [7] is Homo sapiens. The experiment in a line: Selectivity ratio of IC50 for human HDAC10 to IC50 for recombinant N-terminal GST-tagged human HDAC6 (1 to 1215 residues).
The next data set concerns Kasumi 1. The experiment in a line: Antiproliferative activity against human Kasumi-1 cells after 72 hrs by resazurin dye-based assay. Type of data set: functional, cell-based. The note with it: Kasumi 1, 72 h. The essentials:
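KASUMI-1 cells incubated with compounds for 72 hr; viability read with resazurin reagent. IC50 taken as the mean of three experiments, each run in duplicate.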
(Resazurin is reduced to fluorescent resorufin, in cell work by metabolically active cells.)

Data set [8] can be described thus: Drug uptake in human A549 cells cytoplasm at 1 uM after 2 hrs by naphthalimide dye-based inverted light fluorescence confocal microscopic analysis. Type of data set: ADME, subcellular. The note with it: a549, 2 h. In a few lines:
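A549 cells incubated 2 hours with compound at 1 µM; intracellular distribution imaged by confocal microscopy with 405 nm laser excitation, emission collected at 460–560 nm.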

A further data set has as its system Danio rerio. The experiment in a line: Antiangiogenic activity in zebrafish embryo assessed as effect on blood vessel development at 10 uM administered from 24 to 50 hrs post fertilization for 24 hrs and measured after 72 hrs by alkaline phosphatase assay. Type of data set: functional, organism-based. The essentials: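 Zebrafish embryos exposed at 10 µM from 24–50 hpf alongside vehicle-only controls; at 72 hpf embryos stained with alkaline phosphatase to visualise blood vessels.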

Consider `O=C(CCCCCN1C(=O)c2cccc3c(NCc4ccccc4)ccc(c23)C1=O)NO`, for which the pIC50 is 8.46 in data set [1], 6.82 at Histone deacetylase 11 and 6.44 in the data set with Kasumi 1. Also, the Ratio IC50 in the data set filed under Homo sapiens [2] was 240; in the data set filed under Homo sapiens [3] it was 100 to 103; in the data set filed under Homo sapiens [4], 1500; in the data set listed under Homo sapiens [5], 970; in the data set listed under Homo sapiens [6], 910; in the data set listed under Homo sapiens [7], 190. Moreover, in [8], the Drug uptake entry is listed as “Active”. Further, the outcome with Danio rerio was Active.
Take `CCCNc1ccc2c3c(cccc13)C(=O)N(CCCCCC(=O)NO)C2=O`: the pIC50 in data set [1] was 8.32; on Histone deacetylase 11 it was 7.10; with Kasumi 1, 7.02. Further, the Ratio IC50 is 88 in the data set listed under Homo sapiens [2]; 23 in the data set listed under Homo sapiens [3]; > 2000 in the data set filed under Homo sapiens [4]; 1100 in the data set listed under Homo sapiens [5]; 1900 in the data set filed under Homo sapiens [6]; 67 in the data set listed under Homo sapiens [7]. For the same compound, the Drug uptake entry in data set [8] is given as “Active”. For the same compound, the outcome in the data set with Danio rerio was Active.

Broadly, the pIC50 is the negative decadic logarithm of the IC50, by convention in mol/L.
